Results: ChEMBL document CHEMBL1137344, “Flavonoid dimers as bivalent modulators for P-glycoprotein-based multidrug resistance: synthetic apigenin homodimers linked with defined-length poly(ethylene glycol) spacers increase drug retention and enhance chemosensitivity in resistant cancer cells” (J Med Chem, 2006)
Calls of active or inactive are those of the source. The calls are words filed in the database; no cut-off is given here.

Assays:
MDA-MB-435 [1] = assay: Relative fold, IC50 in absence to presence of 1,13-bis[4'-((5,7-dihydroxy)-4H-chromen-4-on-2-yl)phenyl]-1,4,7,10,13-pentaoxatridecane in multidrug resistant MDA435/LCC6 cells; format: functional, Homo sapiens
Summary of the method: (§1)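 Resistant breast cells seeded 2000/well, allowed 24 h attachment, then exposed to anticancer-drug concentration series with or without 5 µM modulator for 4 days. MTS/PMS read at 490 nm after 2 h. IC50 from dose-response curves relative to 0.05% DMSO controls. RF = IC50 without modulator divided by IC50 with modulator.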

MDA-MB-435 [2] = assay: Antiproliferative activity against multidrug resistant MDA435/LCC6 cells in presence of 5 uM 1,13-bis[4'-((5,7-dihydroxy)-4H-chromen-4-on-2-yl)phenyl]-1,4,7,10,13-pentaoxatridecane by ELISA; format: functional, cell-based; details: Homo sapiens; summary of the method: as §1
P388/ADR [3] = assay: Antiproliferative activity against adriamycin resistant P388 cells by ELISA; format: functional, cell-based; details: Mus musculus
Summary of the method: (§2)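 MTS/PMS proliferation assay: cells seeded 5000/well in RPMI 1640 with 10% FBS and penicillin/streptomycin at 37 °C, 5% CO2. Drug series added and cells grown 3 days. MTS/PMS added for 2 h at 37 °C, absorbance read at 490 nm. Survival relative to DMSO (0.05%) controls; IC50 from dose-response curves, at least triplicate.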

MDA-MB-435 [4] = assay: Antiproliferative activity against MDA435/LCC6 cells by ELISA; format: functional, cell-based; details: Homo sapiens
P388/ADR [5] = assay: Antiproliferative activity against adriamycin resistant P388 cells in presence of 5 uM verapamil by ELISA; format: functional, cell-based; details: Mus musculus
Summary of the method: (§3)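 P388/ADR cells seeded 5000/well in RPMI 1640 with 10% FBS, given drug concentration series with or without 5 µM modulator for 3 days. MTS/PMS added for 2 h at 37 °C, absorbance at 490 nm. IC50 from dose-response curves versus 0.05% DMSO controls. RF = IC50 without modulator / IC50 with modulator.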

P388 [6] = assay: Antiproliferative activity against P388 cells by ELISA; format: functional, cell-based; details: Mus musculus; summary of the method: as §2
P388 [7] = assay: Relative fold, IC50 in absence to presence of 1,13-bis[4'-((5,7-dihydroxy)-4H-chromen-4-on-2-yl)phenyl]-1,4,7,10,13-pentaoxatridecane in multidrug resistant P388 cells; format: functional, Mus musculus; summary of the method: as §3
P388 [8] = assay: Relative fold, IC50 in absence to presence of verapamil in multidrug resistant P388 cells; format: functional, Mus musculus; summary of the method: as §3
P388/ADR [9] = assay: Antiproliferative activity against adriamycin resistant P388 cells in presence of 5 uM 1,13-bis[4'-((5,7-dihydroxy)-4H-chromen-4-on-2-yl)phenyl]-1,4,7,10,13-pentaoxatridecane by ELISA; format: functional, cell-based; details: Mus musculus; summary of the method: as §3
MDA-MB-435 [10] = assay: Antiproliferative activity against multidrug resistant MDA435/LCC6 cells by ELISA; format: functional, cell-based; details: Homo sapiens
Summary of the method: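 MTS/PMS proliferation assay: cells seeded 2000/well, drugs added after 24 h attachment, growth 4 days in DMEM with 10% FBS at 37 °C, 5% CO2. MTS/PMS added for 2 h, absorbance read at 490 nm. Survival is taken relative to DMSO (0.05%) controls. IC50 is read from dose-response curves, at least triplicate, repeated twice.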

MDA-MB-435 [11] = assay: Reversal of vinblastine resistance in multidrug resistant MDA435/LCC6 cells by MTS assay at 10 uM; format: functional, cell-based; details: Homo sapiens
Summary of the method: (§4)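 MDA435/LCC6 MDR cells in DMEM with 10% FBS, 2000 cells/well, allowed to attach for 24 h. Anticancer drug was added in serial concentrations with or without modulator (dimers 5 µM, monomers 10 µM; 0.05% DMSO solvent control), then grown for 4 days at 37 °C, 5% CO2. MTS/PMS was added for 2 h and A490 read. Survival was taken relative to DMSO controls; IC60 for DOX, IC50 for the others; triplicate.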

MDA-MB-435 [12] = assay: Cytotoxicity against MDA435/LCC6 cells at 10 uM; format: functional, cell-based; details: Homo sapiens
MDA-MB-435 [13] = assay: Reversal of DOX resistance in multidrug resistant MDA435/LCC6 cells by MTS assay at 10 uM; format: functional, cell-based; details: Homo sapiens; summary of the method: as §4
MDA-MB-435 [14] = assay: Reversal of paclitaxel resistance in multidrug resistant MDA435/LCC6 cells by MTS assay; format: functional, cell-based; details: Homo sapiens
Summary of the method: (§5)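 Resistant MDA435/LCC6 cells, 4-day MTS assay of paclitaxel or vinblastine dose-response with dimers at 5 µM or monomers at 10 µM. Verapamil 5 µM as positive control, DMSO 0.05% as solvent control. IC50 from curves, triplicate, some repeated three times and averaged.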

MDA-MB-435 [15] = assay: Effect on P-gp-mediated drug efflux in multidrug resistant MDA435/LCC6 cells assessed as intracellular DOX accumulation at 0 to 10 uM; format: functional, Homo sapiens
Summary of the method: (§6)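 Resistant MDA435/LCC6 cells grown to confluence, preincubated 30 min at 37 °C in fresh DMEM with modulator (0–20 µM), then DOX added (final 20 µM) for 2 h at 37 °C. Cells trypsinized, washed in cold PBS, lysed in 0.3 N HCl/50% ethanol, sonicated, centrifuged. Supernatant fluorescence read at ex 470/em 585 nm. Mean ± SD of three independent experiments.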

[16] = biological target: T1, ATP-dependent translocase ABCB1 (Homo sapiens, UniProt P08183); assay: Increase in VP-induced ATPase activity in human P-gp membrane measured as fold over the basal level in presence of 5 mM MgATP at 100 uM; format: functional, cell membranes
T1 sequence (P08183 whole entry): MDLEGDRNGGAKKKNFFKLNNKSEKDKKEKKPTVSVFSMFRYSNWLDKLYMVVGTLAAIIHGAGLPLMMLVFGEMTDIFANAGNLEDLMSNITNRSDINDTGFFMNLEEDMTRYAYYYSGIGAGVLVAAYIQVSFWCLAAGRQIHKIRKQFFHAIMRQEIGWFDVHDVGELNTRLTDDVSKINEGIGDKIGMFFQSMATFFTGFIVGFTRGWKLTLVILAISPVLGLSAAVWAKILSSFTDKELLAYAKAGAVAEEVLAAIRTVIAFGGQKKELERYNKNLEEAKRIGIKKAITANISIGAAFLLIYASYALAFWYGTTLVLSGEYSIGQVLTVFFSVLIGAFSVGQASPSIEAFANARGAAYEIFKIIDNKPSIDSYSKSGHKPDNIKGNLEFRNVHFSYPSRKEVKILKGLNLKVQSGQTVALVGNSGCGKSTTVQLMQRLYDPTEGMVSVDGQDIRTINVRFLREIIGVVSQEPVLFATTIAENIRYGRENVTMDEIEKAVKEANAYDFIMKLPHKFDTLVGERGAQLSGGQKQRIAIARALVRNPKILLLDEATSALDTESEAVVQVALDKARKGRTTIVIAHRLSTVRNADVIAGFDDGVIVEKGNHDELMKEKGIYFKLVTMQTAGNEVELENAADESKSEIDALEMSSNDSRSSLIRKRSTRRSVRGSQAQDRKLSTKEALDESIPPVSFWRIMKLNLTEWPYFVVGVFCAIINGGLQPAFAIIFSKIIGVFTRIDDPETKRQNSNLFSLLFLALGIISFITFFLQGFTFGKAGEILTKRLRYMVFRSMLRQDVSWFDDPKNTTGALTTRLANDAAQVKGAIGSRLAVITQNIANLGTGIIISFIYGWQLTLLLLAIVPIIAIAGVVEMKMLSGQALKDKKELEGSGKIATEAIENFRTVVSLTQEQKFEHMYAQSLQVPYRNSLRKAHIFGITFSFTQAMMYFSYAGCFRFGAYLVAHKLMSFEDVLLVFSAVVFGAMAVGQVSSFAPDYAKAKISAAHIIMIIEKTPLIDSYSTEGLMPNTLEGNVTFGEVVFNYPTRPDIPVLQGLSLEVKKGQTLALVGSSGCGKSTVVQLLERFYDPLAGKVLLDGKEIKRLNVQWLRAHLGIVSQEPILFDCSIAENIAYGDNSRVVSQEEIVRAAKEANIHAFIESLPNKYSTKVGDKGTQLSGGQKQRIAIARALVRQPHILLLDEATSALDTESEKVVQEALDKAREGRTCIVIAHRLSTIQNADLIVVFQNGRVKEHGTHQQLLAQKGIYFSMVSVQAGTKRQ
Summary of the method: (§7)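 Human P-gp membrane (25 µg) incubated at 37 °C with compound (100 µM), verapamil (100 µM), both, Na3VO4 (100 µM) or 0.1% DMSO. Reaction started with 5 mM MgATP, run 40 min at 37 °C. Remaining ATP detected by luciferase luminescence after 20 min at room temperature. Activity is the luminescence drop versus vanadate-treated samples.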

P388/ADR [17] = assay: Effect on P-gp-mediated drug efflux in adriamycin drug resistant P388 cells assessed as DOX accumulation after 30 mins; details: Mus musculus
MDA-MB-435 [18] = assay: Effect on P-gp-mediated drug efflux in MDA435/LCC6 cells assessed as intracellular DOX accumulation; format: functional, cell-based; details: Homo sapiens
Summary of the method: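 Confluent MDA435/LCC6 parent and MDR cells were preincubated with modulator in fresh DMEM for 30 min at 37 °C (range 0–20 µM; 0.05% DMSO control). DOX at 20 µM final was added for 2 h at 37 °C. Cells were trypsinised, washed three times in cold PBS, lysed in 0.3 N HCl/50% ethanol, sonicated and centrifuged. Supernatant DOX fluorescence was read (ex 470, em 585 nm); three independent experiments.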

MDA-MB-435 [19] = assay: Cytotoxicity against MDA435/LCC6 cells at 5 uM; format: functional, cell-based; details: Homo sapiens
P388/ADR [20] = assay: Reversal of mitoxantrone resistance in adriamycin resistant P388 cells by MTS assay; format: functional, cell-based; details: Mus musculus
Summary of the method: (§8)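 P388/ADR cells in RPMI 1640 with 10% FBS and penicillin/streptomycin, 5000 cells/well. Serial drug concentrations were given with or without modulator (dimers 5 µM, monomers 10 µM; 0.05% DMSO control) and cells grown for 3 days at 37 °C. Read-out was MTS/PMS for 2 h, then A490. IC50 was taken from dose-response curves relative to solvent control; triplicate wells.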

P388 [21] = assay: Effect on P-gp-mediated drug efflux in P388 cells assessed as DOX accumulation after 30 mins; details: Mus musculus
[22] = biological target: T1, ATP-dependent translocase ABCB1; assay: Increase in ATPase activity in human P-gp membrane measured as fold over the basal level in presence of 5 mM MgATP at 100 uM; format: functional, cell membranes; summary of the method: as §7
P388/ADR [23] = assay: Reversal of DOX resistance in P388 ADR cells by MTS assay at 5 uM; format: functional, cell-based; details: Mus musculus
Summary of the method: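 P388/ADR cells: 3-day MTS assay of DOX dose-response with modulator at 5 µM, or 10 µM for monomers. Verapamil 5 µM and 0.05% DMSO as controls. IC50 from curves, triplicate points, mean ± SD of three independent experiments.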

MDA-MB-435 [24] = assay: Effect on P-gp-mediated drug efflux in multidrug resistant MDA435/LCC6 cells assessed as relative fold in intracellular DOX accumulation at 10 uM; format: functional, Homo sapiens; summary of the method: as §6
P388/ADR [25] = assay: Reversal of daunorubicin resistance in P388 ADR cells by MTS assay at 5 uM; format: functional, cell-based; details: Mus musculus; summary of the method: as §8
MDA-MB-435 [26] = assay: Reversal of cisplatin resistance in multidrug resistant MDA435/LCC6 cells by MTS assay; format: functional, cell-based; details: Homo sapiens
MDA-MB-435 [27] = assay: Reversal of vinblastine resistance in multidrug resistant MDA435/LCC6 cells by MTS assay; format: functional, cell-based; details: Homo sapiens; summary of the method: as §5
[28] = biological target: T1, ATP-dependent translocase ABCB1; assay: Inhibition of VP-induced ATPase activity in human P-gp membrane in presence of verapamil; format: functional, cell membranes; design: scale not given: the % may be the effect or the level left
P388/ADR [29] = assay: Reversal potency of DOX resistance in P388 ADR cells by MTS assay; format: functional, cell-based; details: Mus musculus
Summary of the method: (§9)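 P388/ADR cells: DOX or daunorubicin IC50 by 3-day MTS assay (A490) with modulator at 0–10 µM. Concentration dependence of IC50 used to gauge reversal potency. Typical experiment in triplicate.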

P388/ADR [30] = assay: Reversal potency of daunorubicin resistance in P388 ADR cells by MTS assay; format: functional, cell-based; details: Mus musculus; summary of the method: as §9
MDA-MB-435 [31] = assay: Reversal of mitoxantrone resistance in multidrug resistant LCC6 cells by MTS assay; format: functional, cell-based; details: Homo sapiens; summary of the method: as §4
MDA-MB-435 [32] = assay: Reversal potency of vinblastine resistance in multidrug resistant MDA435/LCC6 cells by MTS assay; format: functional; details: Homo sapiens, in the assay text read “doxorubicin” for “vinblastine”
MDA-MB-435 [33] = assay: Relative fold, IC50 in absence to presence of verapamil in multidrug resistant MDA435/LCC6 cells; format: functional, Homo sapiens; summary of the method: as §1
MDA-MB-435 [34] = assay: Antiproliferative activity against multidrug resistant MDA435/LCC6 cells in presence of 5 uM verapamil by ELISA; format: functional, cell-based; details: Homo sapiens; summary of the method: as §1

Compound	Ratio IC50 (MDA-MB-435 [1])	IC50 (MDA-MB-435 [2]) [nM]	IC50 (P388/ADR [3]) [nM]	IC50 (MDA-MB-435 [4]) [nM]	IC50 (P388 [6]) [nM]	Ratio IC50 (P388 [7])	IC50 (P388/ADR [9]) [nM]	IC50 (MDA-MB-435 [10]) [nM]	Activity (MDA-MB-435 [11])	Activity (MDA-MB-435 [12])	Activity (MDA-MB-435 [13])	EC50 (MDA-MB-435 [14]) [nM]	Ratio IC50 (MDA-MB-435 [33])	IC50 (MDA-MB-435 [34]) [nM]	other results
COc1cccc2c1C(=O)c1c(O)c3c(c(O)c1C2=O)C[C@@](O)(C(C)=O)C[C@@H]3O[C@H]1C[C@H](N)[C@H](O)[C@H](C)O1 [DAUNORUBICIN]	7.6	129	2110	79	25	20	106	977							IC50 (P388/ADR [5]): 40 nM; Ratio IC50 (P388 [8]): 53
O=c1cc(-c2ccc(OCCOCCOCCO)cc2)oc2cc(O)cc(O)c12									inactive	inactive	inactive				
O=c1cc(-c2ccc(OCCOCCOCCOCCO)cc2)oc2cc(O)cc(O)c12									inactive	inactive	inactive	> 10000			
O=c1cc(-c2ccc(OCCOCCOCCOCCOc3ccc(-c4cc(=O)c5c(O)cc(O)cc5o4)cc3)cc2)oc2cc(O)cc(O)c12												900			Activity (MDA-MB-435 [15]): 17%; Activity [16]: 7.4; Activity (P388/ADR [17]): Dose-dependent effect; Activity (MDA-MB-435 [18]): inactive; Activity (MDA-MB-435 [19]): inactive; Activity (P388/ADR [20]): inactive; Activity (P388 [21]): inactive; Activity [22]: 3.3; IC50 (MDA-MB-435 [14]): 4.4 nM; IC50 (P388/ADR [23]): 150 nM; Activity (MDA-MB-435 [24]): 5.8; IC50 (P388/ADR [25]): 100 nM; Activity (MDA-MB-435 [26]): inactive; Activity (MDA-MB-435 [27]): Dose-dependent effect; IC50 (MDA-MB-435 [27]): 0.36 nM; Activity [28]: 17%; IC50 (P388/ADR [29]): 150 nM; IC50 (P388/ADR [30]): 100 nM; Activity (MDA-MB-435 [31]): inactive; IC60 (MDA-MB-435 [32]): 0.73 µM
COc1cccc2c1C(=O)c1c(O)c3c(c(O)c1C2=O)C[C@@](O)(C(=O)CO)C[C@@H]3O[C@H]1C[C@H](N)[C@H](O)[C@H](C)O1 [DOXORUBICIN]	9	550	1740	300	22	14	123	4690					16	300	
CC[C@]1(O)C[C@@H]2CN(CCc3c([nH]c4ccccc34)[C@@](C(=O)OC)(c3cc4c(cc3OC)N(C)[C@H]3[C@@](O)(C(=O)OC)[C@H](OC(C)=O)[C@]5(CC)C=CCN6CC[C@]43[C@@H]65)C2)C1 [VINBLASTINE]	10	0.42	95	0.34	4.1	22	4.3	4.4					15	0.29	
